According to ChEMBL document CHEMBL4765368, “Structure guided design and synthesis of furyl thiazolidinedione derivatives as inhibitors of GLUT 1 and GLUT 4, and evaluation of their anti-leukemic potential” (Eur J Med Chem, 2020):
Active and inactive are the calls of the source. No cut-off for these calls is given here.

Key:
[1] = target: T1, Solute carrier family 2, facilitated glucose transporter member 5 (Homo sapiens) (UniProt P22732); test: Inhibition of transport activity of human GLUT5 expressed in hexose transporter deficient VW4000 yeast cells assessed as reduction in transporter-mediated [14C]-fructose uptake into cells at 100 uM measured after 10 mins by scintillation counting method; assay type: cell-based
T1 sequence (whole entry): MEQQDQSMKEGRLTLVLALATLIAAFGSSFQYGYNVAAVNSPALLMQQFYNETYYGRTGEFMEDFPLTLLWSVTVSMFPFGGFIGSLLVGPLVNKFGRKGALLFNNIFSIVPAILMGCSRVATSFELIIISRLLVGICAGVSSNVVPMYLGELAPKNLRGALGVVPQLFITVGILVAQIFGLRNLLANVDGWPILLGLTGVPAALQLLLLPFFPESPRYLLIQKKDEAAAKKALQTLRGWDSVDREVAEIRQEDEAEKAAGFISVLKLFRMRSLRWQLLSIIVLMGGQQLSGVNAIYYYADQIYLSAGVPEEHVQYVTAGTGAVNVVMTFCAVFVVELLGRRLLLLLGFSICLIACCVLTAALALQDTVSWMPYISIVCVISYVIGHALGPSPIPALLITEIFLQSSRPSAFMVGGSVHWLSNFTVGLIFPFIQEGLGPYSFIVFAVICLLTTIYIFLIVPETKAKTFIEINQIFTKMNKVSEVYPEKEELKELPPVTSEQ
Summary of the method: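 The hxt0 yeast strain expressing one human GLUT was grown at 30 °C and resuspended in PBS pH 7.4 at OD600 ~10. Uptake was started with 14C-glucose at 5 mM final (GLUT1, GLUT4) or 14C-fructose at 10 mM final (GLUT5). It was quenched after 10 min with ice-cold 0.1 M KPi/0.1 M LiCl pH 5.5, filtered and counted by scintillation. Compound at 100 μM with 1% DMSO; DMSO control and phloretin 200 μM (GLUT1/4) or MSNBA 100 μM (GLUT5) as references. Triplicates.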

[2] = target: T2, Solute carrier family 2, facilitated glucose transporter member 1 (Homo sapiens, UniProt P11166); test: Inhibition of transport activity of human GLUT1 expressed in hexose transporter deficient VW4000fgy1 yeast cells assessed as reduction in transporter-mediated [14C]-hexose uptake into cells measured after 10 mins by scintillation counting method; assay type: cell-based
T2 sequence (P11166 whole entry): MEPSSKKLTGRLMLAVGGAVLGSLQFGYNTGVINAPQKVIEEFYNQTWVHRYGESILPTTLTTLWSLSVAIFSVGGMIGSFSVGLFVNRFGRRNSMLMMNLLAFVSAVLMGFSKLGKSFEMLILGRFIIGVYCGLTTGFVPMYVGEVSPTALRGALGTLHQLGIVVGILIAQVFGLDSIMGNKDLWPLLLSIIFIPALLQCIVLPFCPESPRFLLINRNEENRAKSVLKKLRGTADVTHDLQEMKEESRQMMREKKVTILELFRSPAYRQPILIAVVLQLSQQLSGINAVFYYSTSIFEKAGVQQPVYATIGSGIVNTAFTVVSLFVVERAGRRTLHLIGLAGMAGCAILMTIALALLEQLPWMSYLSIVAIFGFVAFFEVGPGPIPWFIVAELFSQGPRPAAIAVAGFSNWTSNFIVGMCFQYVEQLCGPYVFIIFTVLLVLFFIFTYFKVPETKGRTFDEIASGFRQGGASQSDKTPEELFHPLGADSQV
Summary of the method: (§1)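 GLUT1 (VW4000fgy1) or GLUT4 (VW4000fgy1erg4) hxt0 yeast were grown on maltose and then glucose and resuspended in PBS pH 7.4 at OD600 ~10. Compound was used at 0.1–100 μM, final 1% DMSO. Uptake of 5 mM 14C-glucose over 10 min was stopped with ice-cold quench buffer, filtered and counted by scintillation. IC50 was taken from dose-response curves of three independent measurements.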

[3] = target: T3, Solute carrier family 2, facilitated glucose transporter member 4 (Homo sapiens, UniProt P14672); test: Inhibition of transport activity of human GLUT4 expressed in hexose transporter deficient W4000fgy1 erg4 yeast cells assessed as reduction in transporter-mediated [14C]-hexose uptake into cells measured after 10 mins by scintillation counting method; assay type: cell-based; summary of the method: as §1
T3 sequence (P14672 whole entry): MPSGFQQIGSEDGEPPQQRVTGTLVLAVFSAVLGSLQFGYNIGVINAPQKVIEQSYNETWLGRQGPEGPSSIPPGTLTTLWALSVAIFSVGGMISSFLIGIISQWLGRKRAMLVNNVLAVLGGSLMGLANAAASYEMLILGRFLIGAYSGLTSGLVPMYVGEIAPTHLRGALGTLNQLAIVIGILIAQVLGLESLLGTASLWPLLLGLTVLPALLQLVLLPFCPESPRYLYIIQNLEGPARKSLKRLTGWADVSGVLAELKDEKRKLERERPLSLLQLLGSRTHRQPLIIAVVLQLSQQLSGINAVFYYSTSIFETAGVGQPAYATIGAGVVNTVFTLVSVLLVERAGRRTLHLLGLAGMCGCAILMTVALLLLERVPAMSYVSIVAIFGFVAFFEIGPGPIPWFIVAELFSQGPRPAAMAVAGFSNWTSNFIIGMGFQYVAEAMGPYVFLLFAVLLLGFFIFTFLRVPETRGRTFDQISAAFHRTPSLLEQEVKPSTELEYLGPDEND

[4] = system: CCRF-CEM; test: Cytotoxicity against human CCRF-CEM cells assessed as reduction in cell viability measured after 48 hrs by Hoechst 33342/propidium iodide staining based imaging analysis; assay type: functional
Summary of the method: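 Cells were seeded at 10,000 per well (HS-27 at 3,000) in 10% FBS RPMI (leukemic lines) or DMEM (MDA-MB-231, HS-27). Compound in DMSO (1% v/v final) at 0.5–100 µM for 48 h. Hoechst 33342 and PI were added 2 h before automated imaging; dead cells were co-stained. Quadruplicates. CC50 was taken by linear interpolation between the two concentrations nearest 50% death.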

[5] = target: T4, Histone deacetylase 8 (Homo sapiens) (UniProt Q9BY41); test: Inhibition of recombinant human His6/SUMO-tagged HDAC8 expressed in Escherichia coli (BL21) DE3 pLysS assessed as residual activity at 50 uM using Boc-Lys(trifluoroacetyl)-AMC as substrate preincubated for 60 mins followed by substrate addition and measured after 60 mins by fluorescence assay relative to control; settings: time 120.0 min
T4 sequence (whole entry): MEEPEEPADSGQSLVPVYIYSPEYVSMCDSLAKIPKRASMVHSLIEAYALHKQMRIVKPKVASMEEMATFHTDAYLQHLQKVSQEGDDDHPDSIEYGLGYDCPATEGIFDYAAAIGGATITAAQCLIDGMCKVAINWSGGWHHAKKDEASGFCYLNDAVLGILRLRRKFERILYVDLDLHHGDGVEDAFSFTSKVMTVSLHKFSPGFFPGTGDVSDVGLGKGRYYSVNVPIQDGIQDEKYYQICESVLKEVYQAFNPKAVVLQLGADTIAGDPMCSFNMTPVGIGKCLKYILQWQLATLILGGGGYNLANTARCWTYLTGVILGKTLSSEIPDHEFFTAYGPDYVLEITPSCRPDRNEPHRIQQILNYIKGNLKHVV
Summary of the method: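 20 μM Boc-Lys(trifluoroacetyl)-AMC was then added for 60 min at 30 °C, the reaction stopped with 1.7 μM SATFMK and developed with 0.4 mg/ml trypsin, and AMC fluorescence read at Ex 350/Em 450 nm. Triplicates; percent relative activity.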

| Structure (SMILES) | inhibition [1] | IC50 [2] | IC50 [3] | CC50 [4] | Activity [5] |
| --- | --- | --- | --- | --- | --- |
| O=C(CN1C(=O)S/C(=C/c2ccco2)C1=O)Nc1ccc(Cl)c(Cl)c1 | inactive | 14.7 µM | 152 µM | 7.8 µM | > 50% |
| O=C(CN1C(=O)S/C(=C/c2ccco2)C1=O)Nc1nc2ccccc2s1 | inactive | 11.4 µM | 6.8 µM | 1.7 µM | > 50% |
